Measurements from ChEMBL document CHEMBL1122224, “Synthesis and gastric antisecretory properties of 4,5-unsaturated derivatives of 15-deoxy-16-hydroxy-16-methylprostaglandin E1” (J Med Chem, 1983).

Experiments:
Rattus norvegicus = test: Diarrheal effect after ig administration in rats; format: functional; details: po
Method in brief: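 Male Charles River rats, 210–230 g, are fasted 24 h and housed singly. Logarithmically graded oral PG doses are given, N = 6–12. Diarrhea is scored all-or-none at hourly intervals up to 8 h after dosing, and an ED50 is derived.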

Canis familiaris [1] = test: Antisecretory activity after iv administration in histamine-stimulated Heidenhain pouch dogs; Range is 0.3-1.0; format: functional; details: Canis lupus familiaris
Method in brief: (§1)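 Conscious Heidenhain-pouch dogs, fasted 18 h, with iv saline. Histamine is infused at 1.0 mg/h (about 13.0 mL/h) to a steady plateau. A single iv bolus of PG follows, from ethanol stock diluted in isoosmotic phosphate buffer (≤20% alcohol). Doses are log-spaced, usually 0.1–100 μg/kg, with ≥2 dogs per dose. Acid is measured by titration to pH 7.0 in 15-min samples; ED50 is the 50% inhibition of total acid output.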

Canis familiaris [2] = test: Antisecretory activity after ig administration in histamine-stimulated gastric fistula dogs; Range is 4.5-10.0; format: functional; details: Canis lupus familiaris, Stomach, po
Method in brief: (§2)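 Conscious gastric-fistula dogs, fasted 18 h, in Pavlov stands with iv 0.15 M NaCl. After basal collection, histamine is infused iv at 1.0 mg/h (about 6.5 mL/h). At the steady-state plateau, the PG is given intragastrically through a dosing plug and the cannula is closed 30 min. Collections are then taken every 15 min and titrated with 0.1 N NaOH to pH 7.0.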

[3] = Ratio of ED50 of diarrheal effect to antisecretory effect; format: ADME; details: read-out: Therapeutic index
Method in brief: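 Ratio of the oral diarrheal ED50 in fasted male rats to the ig antisecretory ED50 in histamine-stimulated gastric-fistula dogs.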

Canis familiaris [4] = test: Antisecretory activity after ig administration in histamine-stimulated gastric fistula dogs; Range is 2.4-3.0; format: functional; details: Canis lupus familiaris, Stomach, po; method in brief: as §2
Canis familiaris [5] = test: Antisecretory activity after iv administration in histamine-stimulated Heidenhain pouch dogs.; format: functional; details: Canis lupus familiaris; method in brief: as §1
Canis familiaris [6] = test: Antisecretory activity after ig administration in histamine-stimulated gastric fistula dogs; Range is 6.5-10.0; format: functional; details: Canis lupus familiaris, Stomach, po; method in brief: as §2
Canis familiaris [7] = test: Antisecretory activity after iv administration in histamine-stimulated Heidenhain pouch dogs; Range is 0.1-0.3; format: functional; details: Canis lupus familiaris; method in brief: as §1
Canis familiaris [8] = test: Antisecretory activity after ig administration in histamine-stimulated gastric fistula dogs; Range is 0.3-1.0; format: functional; details: Canis lupus familiaris, Stomach, po; method in brief: as §2
Canis familiaris [9] = test: Antisecretory activity after ig administration in histamine-stimulated gastric fistula dogs; Range is 5.5-10.0; format: functional; details: Canis lupus familiaris, Stomach, po; method in brief: as §2

| Structure (SMILES) | ED50 (Rattus norvegicus) [µg/kg] | selectivity ratio [3] | also measured |
| --- | --- | --- | --- |
| CCCCC(C)(O)C/C=C/[C@H]1[C@H](O)CC(=O)[C@@H]1C/C=C\CCCC(=O)OC (stereo not given in full) | 124 | 27.6 | ED50 (Canis familiaris [1]): 0.3 µg/kg; ED50 (Canis familiaris [2]): 4.5 µg/kg |
| CCCCC(C)(C)[C@H](O)/C=C/C1[C@H](O)CC(=O)[C@@H]1C/C=C\CCCC(=O)OC (stereo not given in full) | 10 | 4.2 | ED50 (Canis familiaris [4]): 2.4 µg/kg |
| CCCCC(C)(O)C/C=C/[C@H]1[C@H](O)CC(=O)[C@@H]1CCC#CCCC(=O)OC (stereo not given in full) | – | – | ED50 (Canis familiaris [5]): > 100 µg/kg |
| CCCCC(C)(O)C/C=C/[C@H]1[C@H](O)CC(=O)[C@@H]1CC/C=C/CCC(=O)OC (stereo not given in full) | – | – | ED50 (Canis familiaris [5]): 10 µg/kg |
| CCCCC[C@](C)(O)/C=C/C1[C@H](O)CC(=O)[C@@H]1C/C=C\CCCC(=O)OC (stereo not given in full) | 27 | 4.2 | ED50 (Canis familiaris [6]): 6.5 µg/kg |
| CCCCC(C)(O)C/C=C/[C@H]1[C@H](O)CC(=O)[C@@H]1CC/C=C\CCC(=O)OC (stereo not given in full) [ENISOPROST] | 62 | 208 | ED50 (Canis familiaris [7]): 0.1 µg/kg; ED50 (Canis familiaris [8]): 0.3 µg/kg |
| CCCCC(C)(O)C/C=C/[C@H]1[C@H](O)CC(=O)[C@@H]1CCCCCCC(=O)OC (stereo not given in full) [MISOPROSTOL] | 366 | 66.5 | ED50 (Canis familiaris [1]): 0.3 µg/kg; ED50 (Canis familiaris [9]): 5.5 µg/kg |
